Laboratory results as given in ChEMBL document CHEMBL3822450, “Novel c-Met inhibitory olive secoiridoid semisynthetic analogs for the control of invasive breast cancer” (Eur J Med Chem, 2016).

Columns and labels:
[1] = target: Hepatocyte growth factor receptor (Homo sapiens, UniProt P08581); assay: Inhibition of recombinant human N-terminal His-tagged cytoplasmic c-MET kinase domain (956 to 1390 residues) phosphorylation expressed in baculovirus expression system using Tyr peptide-6 substrate incubated for 1 hr in presence of ATP by Z-Lyte assay
MDA-MB-231 [2] = assay: cells; details: Homo sapiens, MDA-MB-231, 72 h
MDA-MB-468 [3] = assay: cells; details: Homo sapiens, MDA-MB-468, 72 h
MDA-MB-231 [4] = assay: cells; details: Homo sapiens, MDA-MB-231, 24 h
cells = details: Homo sapiens, MCF-10A, 24 h
[5] = Cytotoxicity against human MCF10A cells assessed as inhibition of HGF-induced cell growth up to 80 uM incubated for 24 hrs by MTT assay; assay type: cell-based; details: mcf-10a
MDA-MB-231 [6] = assay: Antiproliferative activity against human MDA-MB-231 spheroids expressing c-MET assessed as inhibition of HGF-induced spheroid growth measured every 4 hrs for 72 hrs by cell tracker red dye based 3D spheroid disaggregation assay; assay type: functional
Procedure, shortened: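 CellTracker Red-labelled cells, 1,000/well in ultra-low-attachment round-bottom wells with phenol-red-free DMEM, 10% FBS, 5% Matrigel; single spheroid formed over 24 h, then HGF stimulation with compound or DMSO; imaged every 4 h for 72 h at 37°C; average red-object area gives fold increase in spheroid size; 8 spheroids/group, repeated twice.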

MDA-MB-231 [7] = assay: Effect on total c-MET protein level in human MDA-MB-231 cells at 1 to 10 uM after 72 hrs by Western blot analysis; details: mda-mb-231, 72 h
Procedure, shortened: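 HGF-stimulated cells treated 72 h with 1, 5 or 10 µM or vehicle; RIPA lysates, BCA-normalised, SDS-PAGE, PVDF, blocked in 2% BSA/TBST; primary antibodies (1:1,000) overnight at 4°C against total c-Met and phospho-c-Met Y1234/1235, HRP secondary, ECL detection; β-tubulin loading control.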

MDA-MB-231 [8] = assay: Antiproliferative activity against human MDA-MB-231 cells expressing c-MET assessed as inhibition of HGF-induced cell growth incubated for 72 hrs by MTT assay
MDA-MB-468 [9] = assay: Antiproliferative activity against human MDA-MB-468 cells expressing c-MET assessed as inhibition of HGF-induced cell growth incubated for 72 hrs by MTT assay

SMILES | IC50 [1] | IC50 (MDA-MB-231 [2]) | IC50 (MDA-MB-468 [3]) | IC50 (MDA-MB-231 [4]) | IC50 (cells) | other results
COc1cc(/C=C/COC(=O)/C=C/c2ccc(O)c(OC)c2)ccc1O | > 20 µM | 22.3 µM | 25.6 µM | 19.8 µM |  | 
COc1cc(/C=C/C(=O)OCCCc2ccc(O)cc2)cc(OC)c1O |  |  |  |  | 203 µM | 
COc1cc(/C=C/C(=O)Oc2ccc(O)cc2C(C)=O)ccc1O | > 20 µM | 10.6 µM | 14.2 µM | 8.3 µM |  | 
COc1cc(/C=C/C(=O)OCCc2ccc(N)nc2)cc(OC)c1O |  |  |  |  | 210 µM | 
COc1cc(/C=C/C(=O)OCCc2ccc(N)nc2)ccc1O |  |  |  |  | 213 µM | 
COc1cc(/C=C/C(=O)OCc2cc(OC)c(O)c(OC)c2)ccc1O |  |  |  |  | 168 µM | 
COc1cc(/C=C/C(=O)OCCc2ccc(O)c(O)c2)ccc1N |  |  |  |  | 244 µM | 
COc1cc(/C=C/C(=O)OCCCc2ccc(O)cc2)ccc1O |  |  |  |  | 190 µM | 
OCCc1ccc(O)cc1 [TYROSOL] | > 20 µM | > 100 µM | > 100 µM | > 50 µM |  | 
COC(=O)C1=CO[C@@H](C)[C@@H](C=O)[C@@H]1CC(=O)OCCc1ccc(O)cc1 | > 20 µM | 80.4 µM | 93.7 µM | 13.8 µM |  | 
COc1cc(CCOC(=O)/C=C/c2cc(OC)c(O)c(OC)c2)ccc1O |  |  |  |  |  | Activity [5]: Non-toxic; growth inhibition (GI) (MDA-MB-231 [6]): Dose-dependent effect; Activity (MDA-MB-231 [7]): Non-toxic; growth inhibition (GI) (MDA-MB-231 [8]): Dose-dependent effect; growth inhibition (GI) (MDA-MB-468 [9]): Dose-dependent effect
COc1cc(/C=C/C(=O)OCc2cc(OC)c(O)c(OC)c2)cc(OC)c1O |  |  |  |  | 172 µM | 
O=C(/C=C/c1ccc(O)cc1)OCCc1ccc(O)c(O)c1 | > 20 µM | 16 µM | 20.3 µM | 12.7 µM |  | 
COc1cc(/C=C/COC(=O)/C=C/c2cc(OC)c(O)c(OC)c2)ccc1O | > 20 µM | 27.9 µM | 31.2 µM | 18.8 µM |  | 
COc1cc(/C=C/C(=O)OCCc2ccc(O)c(N)c2)cc(OC)c1O |  |  |  |  | 186 µM | 
COc1cc(/C=C/C(=O)Oc2ccc(O)cc2C(C)=O)cc(OC)c1O | > 20 µM | 11.8 µM | 15.9 µM | 8.1 µM |  | 

Second part, led by results:

IC50 [1] | IC50 (MDA-MB-231 [2]) | IC50 (MDA-MB-468 [3]) | IC50 (MDA-MB-231 [4]) | SMILES | IC50 (cells) | other results
> 20 µM | 83.2 µM | 89.2 µM | 40.6 µM | COc1cc(/C=C(\C#N)C(=O)OCCc2ccc(O)cc2)cc(Br)c1O |  | 
> 20 µM | 72.3 µM | 79.1 µM | 16.3 µM | COc1cc(/C=C/c2nc(-c3ccc(O)cc3)no2)cc(OC)c1O |  | 
> 20 µM | 7.3 µM | 8.9 µM | 5.4 µM | COc1cc(/C=C/C(=O)OCCc2ccc(OC)c(OC)c2)ccc1O | 274 µM | 
> 20 µM | 8.2 µM | 9.9 µM | 6.2 µM | COc1cc(/C=C\C(=O)OCCc2ccc(OC)c(OC)c2)ccc1O | 223 µM | 
> 20 µM | 89.9 µM | 91.1 µM | 4.6 µM | COc1cc(/C=C/C=N/CCc2ccc(O)cc2)cc(OC)c1O |  | 
> 20 µM | 10.1 µM | 10.5 µM | 8.1 µM | COc1ccc(CCOC(=O)/C=C\c2cc(OC)c(O)c(OC)c2)cc1OC |  | 
> 20 µM | 68.8 µM | 74.5 µM | 30.4 µM | COc1cc(C=C(S)C(=O)OCCc2ccc(O)cc2)ccc1O |  | 
> 20 µM | 9.2 µM | 8.6 µM | 7.8 µM | COc1ccc(CCOC(=O)/C=C/c2cc(OC)c(O)c(OC)c2)cc1OC | 214 µM | 
> 20 µM | 72.8 µM | 80.2 µM | > 50 µM | COc1cc(/C=C/C(=O)NCCc2ccc(O)cc2)cc(OC)c1O [TRANS-N-SINAPOYLTYRAMINE] |  | 
> 20 µM | 91.3 µM | 92.2 µM | > 50 µM | COc1cc(CCC(=O)OCCc2ccc(O)cc2)cc(OC)c1O |  | 
